Bioassay records (PubChem)
Rows were chosen to be rich in hits. Some 0.9% of all compounds tested hit in one or more screens of this group.
RGS7-Gao reg: RGS7-Galphao binding modulators, primary screen, biochemical, multiplexed bead flow cytometry; actives lie on both sides; AID 1439, 2008; 0.35% of 220,000 active; Guanine nucleotide-binding protein G(o) subunit alpha (Homo sapiens), P09471; binding response (% of control), % at 10 µM; in the data active = binding response below about 49% or above about 150%; inconclusive = no clear call, values can overlap the other calls; inactive = in between;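 note: fluorescent Galphao held in activated GDP-AlF4 state binding bead-coupled RGS7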
Target sequence (P09471 whole entry, looked up): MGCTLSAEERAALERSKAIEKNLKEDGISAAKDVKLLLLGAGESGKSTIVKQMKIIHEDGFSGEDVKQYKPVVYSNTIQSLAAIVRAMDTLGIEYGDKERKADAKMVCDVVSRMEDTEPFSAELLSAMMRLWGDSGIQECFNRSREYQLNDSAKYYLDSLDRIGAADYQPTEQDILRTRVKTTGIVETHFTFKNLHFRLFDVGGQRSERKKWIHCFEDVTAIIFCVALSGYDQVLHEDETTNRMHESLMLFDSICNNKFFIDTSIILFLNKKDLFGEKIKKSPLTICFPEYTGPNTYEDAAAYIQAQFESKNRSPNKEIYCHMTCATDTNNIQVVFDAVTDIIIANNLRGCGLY
RGS16-Gao HTS: modulators of RGS16 binding to Galphao, primary screen, biochemical, human proteins, multiplexed bead flow cytometry; Regulator of G-protein signaling 16 (Homo sapiens) + Guanine nucleotide-binding protein …; 0.38% of 220,000 active; bead-based flow cytometry RGS16-Galphao binding, fluorescence; actives lie on both sides; binding response (% of control), % at 10 µM;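 note: Galphao activated by GDP with aluminum fluoride before binding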
Target sequence (O15492 whole entry, looked up): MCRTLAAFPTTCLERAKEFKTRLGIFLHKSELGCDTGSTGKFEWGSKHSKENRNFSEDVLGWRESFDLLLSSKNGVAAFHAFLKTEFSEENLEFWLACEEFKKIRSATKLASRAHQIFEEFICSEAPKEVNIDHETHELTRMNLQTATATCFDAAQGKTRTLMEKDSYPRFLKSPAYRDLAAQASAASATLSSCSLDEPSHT
Target sequence (P09471 whole entry, looked up): as the sequence (P09471 whole entry, looked up) above
ABCB1 block: ABCB1 efflux pump inhibitors, primary screen, cell-based, multiplex, flow cytometry, ABCG2 counter-screen; 0.067% of 190,000 active; CCRF-Adr cells, JC-1 efflux; AID 1326, 2008; inhibition, % at 6.6 µM; ATP-dependent translocase ABCB1 (Homo sapiens), P08183; in the data active = inhibition above about 40%;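 note: 0% = vehicle and 100% = reference inhibitor; higher value means more JC-1 retained so stronger ABCB1 efflux block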
RGS8-Gao: RGS8-Galphao binding modulators, primary screen, biochemical, multiplexed bead flow cytometry. actives lie on both sides. Guanine nucleotide-binding protein G(o) subunit alpha (Homo sapiens), P09471. AID 1423, 2008. 0.34% of 220,000 active. response (percent of control binding), % at 10 µM; in the data active = response below about 60% or above about 140%; inactive = in between;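 note: Galphao activated as the GDP aluminium fluoride complex binding bead-coupled RGS8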
RGS4-Gao reg: modulators of RGS4 binding to Galphao, primary screen, biochemical, multiplexed bead flow cytometry; actives lie on both sides; binding response (% of control), % at 10 µM; 0.33% of 220,000 active; Guanine nucleotide-binding protein G(o) subunit alpha (Homo sapiens), P09471; in the data active = binding response below about 49% or above about 150%; inactive = in between;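 note: fluorescent Galphao activated with aluminum fluoride binding bead-coupled RGS4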
ABCG2 block: ABCG2 efflux pump inhibitors, primary screen, multiplex with ABCB1, IgMXP3 cells, flow cytometry; Broad substrate specificity ATP-binding cassette transporter ABCG2 (Homo sapiens), Q9UNQ0; JC-1 efflux; inhibition, % at 6.6 µM; 0.1% of 190,000 active;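 active = inhibition above 80%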;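 note: 0% = DMSO and 100% = nicardipine control wells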
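Test system: ABCG2 IgMXP3 and barcoded ABCB1 CCRF-Adr cell mix; Schedule: cells with compound and JC-1, 10 min at 25 °C, rotating, no wash; Technique: flow cytometry of retained JC-1 fluorescence; Measure: % inhibition of efflux relative to nicardipine and DMSO; Controls: nicardipine high and DMSO low controls.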
RGS4-Gao HTS: modulators of RGS–Galpha-o binding, primary screen, biochemical, multiplexed beads, flow cytometry, RGS4/7/8/16/19; AID 1504, 2009; multiplexed bead flow cytometry; RGS4–Galpha-o binding response, % at 10 µM; shares compounds with RGS16-Gao HTS; 99% of 1,600 active;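 note: fluorescently labeled Galpha-o bound to GDP with aluminium fluoride binding biotinylated RGS beads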
Avidin counter: disruption of biotin probe capture by avidin, counter-screen for RGS protein interaction modulators, biochemical, flow cytometry, bead-based | streptavidin beads, fluorescein-biotin binding | shares compounds with RGS16-Gao HTS | AID 1783, 2009 | 1,700 tested, under 10 active | inhibition, % at 10 µM;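 active = inhibition above 50%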;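 note: median green fluorescence of gated singlet beads compared with DMSO control wells; 0% = DMSO wells and 100% = complete loss of bead fluorescence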
RGS8-Gao confirm: RGS8-Galphao binding modulators, confirmation, biochemical, multiplexed bead flow cytometry, single concentration; shares compounds with RGS16-Gao HTS; bead-based flow cytometry RGS8-Galphao binding, fluorescence; actives lie on both sides; binding response (% of control), % at 10 µM; 3% of 1,700 active; AID 1836, 2009; in the data active = binding response below about 72% or above about 130%; inactive = in between;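 note: Galphao activated as GDP AlF4 complex before binding bead RGS8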
RGS7-Gao single: RGS7-Galphao binding modulators, confirmation, biochemical, multiplexed bead flow cytometry, single concentration; response (percent of control binding), % at 10 µM; AID 1837, 2009; shares compounds with RGS16-Gao HTS; 7.8% of 1,700 active; bead-based flow cytometry RGS7-Galphao binding; actives lie on both sides; in the data active = response below about 75% or above about 130%; inactive = in between;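 note: fluorescent Galphao activated with GDP and aluminum fluoride binding bead-coupled RGS7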
RGS16-Gao single: modulators of RGS16-Galphao protein binding, confirmation, biochemical, single concentration, multiplexed bead flow cytometry | shares compounds with RGS16-Gao HTS | bead-based flow cytometry; actives lie on both sides | response (% of control binding), % at 10 µM | 4% of 1,700 active; in the data active = response below about 74% or above about 130%; inactive = in between;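 note: Galphao activated as the GDP aluminium fluoride complex binding bead-coupled RGS16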
RGS4-Gao confirm: modulators of RGS4-Galphao protein binding, confirmation, biochemical, single concentration, multiplexed bead flow cytometry; shares compounds with RGS16-Gao HTS; actives lie on both sides; binding response (% of control), % at 10 µM; 4% of 1,700 active; AID 1840, 2009; in the data active = binding response below about 74% or above about 130%; inactive = in between
RGS19-Gao conf: regulators of RGS19-Galphao binding, confirmation, biochemical, single point, multiplexed bead flow cytometry; shares compounds with RGS16-Gao HTS; bead-based flow cytometry RGS19-Galphao binding; actives lie on both sides; response (percent of control binding), % at 10 µM; 5% of 1,700 active; in the data active = response below about 50% or above about 160%; inactive = in between;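 note: 100% = no compound control and 0% = blank background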
The depositor's hits bear a star; i = inactive; ? = inconclusive; . = not tested or not shown; [ ] = another dose, or the depositor's remark. Unless noted, the rule behind the calls is not given here.

SMILES | RGS7-Gao reg | RGS16-Gao HTS | ABCB1 block | RGS8-Gao | RGS4-Gao reg | ABCG2 block | RGS4-Gao HTS | Avidin counter | RGS8-Gao confirm | RGS7-Gao single | RGS16-Gao single | RGS4-Gao confirm | RGS19-Gao conf
C#CCOCCOCCOCCNc1nc(N2CCN(C(=O)[C@H](Cc3cc4ccccc4[nH]3)n3cc([C@@H](N)C(C)CC)nn3)CC2)nc(N2CCN(C(=O)[C@H](Cc3cc4ccccc4[nH]3)n3cc([C@@H](N)CC(C)C)nn3)CC2)n1 (some centres not stated) | 107 | 97 | 0 | 104 | 104 | -1 | . | . | . | . | . | . | .
CC1CCCCN1C(=O)Cn1cc(/C=C2/C(=O)Nc3ccccc32)c2ccccc21 (configuration not stated) | 44* | 41 | 1 | 55* | 50* | 1 | . | 0 | 103 | 104 | 104 | 104 | 98
O=C(N/N=C/c1cn(-c2ccccc2)nc1-c1cccnc1)c1ccc(F)cc1 | ? | 96 | 2 | 97 | 97 | 4 | . | . | . | . | . | . | .
C#Cc1ccc([C@@H]2C=C(C(=O)Nc3ccccc3)O[C@H](OCC)[C@H]2CCCO)cc1 | 12* | 11* | 1 | 17* | 22* | 12 | . | 1 | 105 | 101 | 105 | 100 | 100
O=C(CSc1ccc2ccccc2n1)NCc1ccc2c(c1)OCO2 | ? | 11* | 0 | 14* | 21* | 0 | . | -4 | 103 | 107 | 106 | 102 | 101
CCOC(=O)C1CCCN(c2c(N3CCN(c4cccc(Cl)c4)CC3)c(=O)c2=O)C1 (configuration not stated) | 18* | 16* | 1 | 30* | 29* | 1 | . | -1 | 104 | 101 | 102 | 101 | 94
c1ccc(-c2csc3ncnc(NCc4ccccn4)c23)cc1 | ? | 147 | . | 128 | 153*[activator] | . | . | -1 | 102 | 102 | 100 | 103 | 91
NS(=O)(=O)c1ccc(CCNC(=O)c2ccc(Cn3c(=O)[nH]c4ccccc4c3=O)cc2)cc1 | 102 | 104 | 1 | 101 | 100 | 3 | . | . | . | . | . | . | .
Cc1cccc(C)c1NC(=O)CN1C(=O)NC(C)(CCc2ccccc2)C1=O (configuration not stated) | 107 | 102 | 2 | 103 | 100 | 17 | . | . | . | . | . | . | .
O=C(CCc1nc2ccccc2c(=O)[nH]1)Nc1ccc(Cl)c(Cl)c1 | 86 | 9.1* | -1 | 69 | 86 | -1 | 86* | 2 | 102 | 102 | 101 | 98 | 107
COc1c(Cl)cc(Cl)cc1/C=C/C(=O)c1ccc(NC(=O)c2cccs2)cc1 | 16* | 9.2* | 0 | 22* | 25* | -2 | . | 2 | 100 | 100 | 101 | 100 | 103
O=C(CN(Cc1ccccc1C(F)(F)F)C(=O)CNC(=O)c1ccco1)NC1CCCC1 | 171*[activator] | 106 | 0 | 101 | 113 | -1 | 113* | -1 | 101 | 106 | 100 | 102 | 107
CSC1=N/C(=C/c2cccnc2)C(=O)N1Cc1ccc(Cl)cc1 | ? | 107 | . | 101 | 103 | . | . | . | . | . | . | . | .
CCOc1ccc(NC(=O)N(CCC(C)C)C2CCN(C(C)=O)CC2)cc1 | 122 | 653 | 0 | 153*[activator] | 127 | 1 | 127* | i | 101 | 106 | 102 | 102 | 101
Cc1ccc(OCC(=O)N/N=C/c2ccncc2)cc1C | ? | 103 | . | 103 | 94 | . | . | . | . | . | . | . | .
COc1ccc(-n2c(N)c(C(=O)Nc3c(C)n(C)n(-c4ccccc4)c3=O)c3nc4ccccc4nc32)cc1 | ? | 288*[activator] | . | 141*[activator] | 315*[activator] | . | . | 0 | 102 | 105 | 101 | 102 | 100
CC(C)N1CCc2c(sc(NC(=O)c3ccc(S(=O)(=O)N4CCc5ccccc54)cc3)c2C(N)=O)C1 | 153*[activator] | 137 | 1 | 137 | 147 | 0 | 147* | . | . | . | . | . | .
COc1ccc(OCCN(C)Cc2ccccc2)cc1 | 93 | 94 | 0 | 100 | 97 | 0 | . | . | . | . | . | . | .
Cc1ccc(OCC(=O)N/N=C\c2ccncc2)c(C)c1 | 105 | 177*[activator] | 1 | 111 | 106 | 15 | 106* | . | . | . | . | . | .
Cc1cc(C(F)F)n2nc(C(=O)Nc3cccc(C(F)(F)F)c3)nc2n1 | 96 | 111 | 0 | 104 | 100 | 0 | . | . | . | . | . | . | .
O=c1[nH]c2ccc(NC(=S)Nc3ccc(F)cc3)cc2[nH]1 | ? | 102 | . | 106 | 107 | . | . | . | . | . | . | . | .
O=C(c1ccc(C(F)(F)F)cc1)N1CCCCC1 | 91 | 101 | 1 | 96 | 94 | 2 | . | . | . | . | . | . | .
Cc1ccc(OC(C)C(=O)N/N=C/c2ccccn2)cc1 (configuration not stated) | 104 | 135 | 0 | 102 | 114 | 2 | . | . | . | . | . | . | .
CS(=O)(=O)N(CC(=O)Nc1cccnc1)c1ccc2c(c1)OCO2 | . | . | 0 | . | . | 1 | . | 4 | 92 | 80 | 84 | 87 | 78
N#Cc1nc(-c2ccccc2F)oc1NCCN1CCOCC1 | 134 | 275 | 0 | 176*[activator] | 149 | 0 | 149* | -1 | 98 | 99 | 96 | 97 | 92
O=C(CSc1ccsc1[N+](=O)[O-])NCc1ccco1 | ? | 101 | 1 | 103 | 103 | 6 | . | . | . | . | . | . | .
